Data published in ChEMBL document CHEMBL1148671, “Synthesis and antibacterial activity of C12 des-methyl ketolides” (2006).
≈ marks a conversion by molar mass, not a printed value.

Tests used:
Format in all cases: functional
Streptococcus pneumoniae [1] = test: Antibacterial activity against erythromycin-resistant Streptococcus pneumoniae mef 5654 by broth microdilution method
Streptococcus pneumoniae [2] = test: Antibacterial activity against erythromycin-resistant Streptococcus pneumoniae mef S 3427 by broth microdilution method
Haemophilus influenzae [3] = test: Antibacterial activity against Haemophilus influenzae 49247 by broth microdilution method
Method in brief: (§1)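 In vitro activity was read as the minimum inhibitory concentration (MIC) by broth microdilution and reported in μg/mL. The S. pneumoniae panel included erythromycin-resistant strains carrying mef or erm genes. Telithromycin and clarithromycin were run as comparators in every assay.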

Haemophilus influenzae [4] = test: Antibacterial activity against Haemophilus influenzae 2762 by broth microdilution method; method in brief: as §1
Enterococcus faecalis [5] = test: Antibacterial activity against Enterococcus faecalis 29212 by broth microdilution method; method in brief: as §1
Enterococcus faecalis [6] = test: Antibacterial activity against Enterococcus faecalis bc11148-2 by broth microdilution method; method in brief: as §1
Streptococcus pyogenes = test: Antibacterial activity against Streptococcus pyogenes 8668 by broth microdilution method; method in brief: as §1
Streptococcus pneumoniae [7] = test: Antibacterial activity against Streptococcus pneumoniae 49619 by broth microdilution method; method in brief: as §1
Staphylococcus aureus [8] = test: Antibacterial activity against Staphylococcus aureus 29213 by broth microdilution method; conditions: ATCC29213; method in brief: as §1
Staphylococcus aureus [9] = test: Antibacterial activity against Staphylococcus aureus 33591 by broth microdilution method; method in brief: as §1
[10] = tested on: Staphylococcus epidermidis; test: Antibacterial activity against Staphylococcus epidermidis 14990 by broth microdilution method; method in brief: as §1
[11] = tested on: Staphylococcus epidermidis; test: Antibacterial activity against Staphylococcus epidermidis f50654 by broth microdilution method; method in brief: as §1
Streptococcus pneumoniae [12] = test: Antibacterial activity against Streptococcus pneumoniae 297-749 by broth microdilution method; method in brief: as §1
Streptococcus pneumoniae [13] = test: Antibacterial activity against Streptococcus pneumoniae 280-962 by broth microdilution method; method in brief: as §1
Streptococcus pneumoniae [14] = test: Antibacterial activity against erythromycin-resistant Streptococcus pneumoniae erm 6849 by broth microdilution method

Structure (SMILES)	MIC (Streptococcus pneumoniae [1]) [µg/mL]	MIC (Streptococcus pneumoniae [2]) [µg/mL]	MIC (Haemophilus influenzae [3]) [µg/mL]	MIC (Haemophilus influenzae [4]) [µg/mL]	MIC (Enterococcus faecalis [5]) [µg/mL]	MIC (Enterococcus faecalis [6]) [µg/mL]	MIC (Streptococcus pyogenes) [µg/mL]	MIC (Streptococcus pneumoniae [7]) [µg/mL]	MIC (Staphylococcus aureus [8]) [µg/mL]	MIC (Staphylococcus aureus [9]) [µg/mL]	MIC [10] [µg/mL]	MIC [11] [µg/mL]	MIC (Streptococcus pneumoniae [12]) [µg/mL]	MIC (Streptococcus pneumoniae [13]) [µg/mL]	MIC (Streptococcus pneumoniae [14]) [µg/mL]
CC[C@H]1OC(=O)[C@H](C)C(=O)[C@H](C)[C@@H](O[C@@H]2O[C@H](C)C[C@H](N(C)C)[C@H]2O)[C@](C)(OC)C[C@@H](C)C(=O)[C@H](C)[C@@H]2[C@@H]1OC(=O)N2CCCCc1cnc(-c2cccnc2)s1	0.78 (≈ 0.957 µM)	0.1 (≈ 0.123 µM)	6.25 (≈ 7.67 µM)	1.56 (≈ 1.91 µM)	≤ 0.05	3.13 (≈ 3.84 µM)	≤ 0.05	≤ 0.05	0.2 (≈ 0.245 µM)	> 50	0.2 (≈ 0.245 µM)	0.1 (≈ 0.123 µM)	≤ 0.05	≤ 0.05	25 (≈ 30.7 µM)
CC[C@H]1OC(=O)[C@H](C)C(=O)[C@H](C)[C@@H](O[C@@H]2O[C@H](C)C[C@H](N(C)C)[C@H]2O)[C@](C)(OC)C[C@@H](C)C(=O)[C@H](C)[C@@H]2[C@@H]1OC(=O)N2CCCCc1ccc(-c2cncnc2)s1	0.4 (≈ 0.491 µM)		12.5 (≈ 15.3 µM)	3.13 (≈ 3.84 µM)	≤ 0.05	> 50	≤ 0.05	≤ 0.05	0.2 (≈ 0.245 µM)	> 50	0.2 (≈ 0.245 µM)	0.2 (≈ 0.245 µM)	≤ 0.05	≤ 0.05	> 50
CC[C@H]1OC(=O)[C@H](C)C(=O)[C@H](C)[C@@H](O[C@@H]2O[C@H](C)C[C@H](N(C)C)[C@H]2O)[C@](C)(OC)C[C@@H](C)C(=O)[C@H](C)[C@@H]2[C@@H]1OC(=O)N2CCCCn1ccc2ccccc21	0.2 (≈ 0.26 µM)		6.25 (≈ 8.12 µM)		0.1 (≈ 0.13 µM)	> 50	≤ 0.05	≤ 0.05	0.4 (≈ 0.519 µM)	> 50	0.2 (≈ 0.26 µM)	0.4 (≈ 0.519 µM)	≤ 0.05	≤ 0.05	6.25 (≈ 8.12 µM)
CC[C@H]1OC(=O)[C@H](C)C(=O)[C@H](C)[C@@H](O[C@@H]2O[C@H](C)C[C@H](N(C)C)[C@H]2O)[C@](C)(OC)C[C@@H](C)C(=O)[C@H](C)[C@@H]2[C@@H]1OC(=O)N2CCCCn1cnc2ncccc21	3.13 (≈ 4.05 µM)	0.4 (≈ 0.518 µM)	3.13 (≈ 4.05 µM)		0.1 (≈ 0.13 µM)	> 50	≤ 0.05	≤ 0.05	0.4 (≈ 0.518 µM)	> 50	0.4 (≈ 0.518 µM)	0.4 (≈ 0.518 µM)	≤ 0.05	≤ 0.05	0.78 (≈ 1.01 µM)
CC[C@H]1OC(=O)[C@H](C)C(=O)[C@H](C)[C@@H](O[C@@H]2O[C@H](C)C[C@H](N(C)C)[C@H]2O)[C@](C)(OC)C[C@@H](C)C(=O)[C@H](C)[C@@H]2[C@@H]1OC(=O)N2CCCCn1ccc2c(N)cccc21	0.78 (≈ 0.994 µM)		3.13 (≈ 3.99 µM)	1.56 (≈ 1.99 µM)	≤ 0.05	6.25 (≈ 7.96 µM)	≤ 0.05	0.1 (≈ 0.127 µM)	0.2 (≈ 0.255 µM)	> 50	0.4 (≈ 0.51 µM)	0.78 (≈ 0.994 µM)	≤ 0.05	≤ 0.05	25 (≈ 31.8 µM)
CC[C@H]1OC(=O)[C@H](C)C(=O)[C@H](C)[C@@H](O[C@@H]2O[C@H](C)C[C@H](N(C)C)[C@H]2O)[C@](C)(OC)C[C@@H](C)C(=O)[C@H](C)[C@H]2N(CCCCn3cnc(-c4cccnc4)c3)C(=O)O[C@]12C [TELITHROMYCIN]	0.4 (≈ 0.493 µM)														
CC[C@H]1OC(=O)[C@H](C)C(=O)[C@H](C)[C@@H](O[C@@H]2O[C@H](C)C[C@H](N(C)C)[C@H]2O)[C@](C)(OC)C[C@@H](C)C(=O)[C@H](C)[C@@H]2[C@@H]1OC(=O)N2CCCCc1ccnc2ccccc12	0.1 (≈ 0.128 µM)		1.56 (≈ 1.99 µM)		≤ 0.05	> 50	≤ 0.05	≤ 0.05	0.1 (≈ 0.128 µM)	> 50	0.1 (≈ 0.128 µM)	0.1 (≈ 0.128 µM)	≤ 0.05	≤ 0.05	6.25 (≈ 7.99 µM)
CC[C@H]1OC(=O)[C@H](C)C(=O)[C@H](C)[C@@H](O[C@@H]2O[C@H](C)C[C@H](N(C)C)[C@H]2O)[C@](C)(OC)C[C@@H](C)C(=O)[C@H](C)[C@@H]2[C@@H]1OC(=O)N2CCCCn1cnc2cccnc21	0.78 (≈ 1.01 µM)		3.13 (≈ 4.05 µM)		≤ 0.05	50 (≈ 64.8 µM)	≤ 0.05	≤ 0.05	0.2 (≈ 0.259 µM)	> 50	0.2 (≈ 0.259 µM)	0.4 (≈ 0.518 µM)	≤ 0.05	≤ 0.05	0.78 (≈ 1.01 µM)
CC[C@H]1OC(=O)[C@H](C)C(=O)[C@H](C)[C@@H](O[C@@H]2O[C@H](C)C[C@H](N(C)C)[C@H]2O)[C@](C)(OC)C[C@@H](C)C(=O)[C@H](C)[C@@H]2[C@@H]1OC(=O)N2CCCCc1ccc2ccccc2n1	0.2 (≈ 0.256 µM)		3.13 (≈ 4 µM)		≤ 0.05	3.13 (≈ 4 µM)	≤ 0.05	≤ 0.05	0.4 (≈ 0.512 µM)	> 50	0.2 (≈ 0.256 µM)	0.2 (≈ 0.256 µM)	≤ 0.05	≤ 0.05	25 (≈ 32 µM)
CC[C@H]1OC(=O)[C@H](C)C(=O)[C@H](C)[C@@H](O[C@@H]2O[C@H](C)C[C@H](N(C)C)[C@H]2O)[C@](C)(OC)C[C@@H](C)C(=O)[C@H](C)[C@@H]2[C@@H]1OC(=O)N2CCCCc1ncc(-c2cccc(N)c2)s1	0.78 (≈ 0.941 µM)		6.25 (≈ 7.54 µM)	1.56 (≈ 1.88 µM)	0.2 (≈ 0.241 µM)	3.13 (≈ 3.78 µM)	≤ 0.05	≤ 0.05	0.4 (≈ 0.482 µM)	> 50	0.4 (≈ 0.482 µM)	0.2 (≈ 0.241 µM)	≤ 0.05	≤ 0.05	50 (≈ 60.3 µM)
CC[C@H]1OC(=O)[C@H](C)C(=O)[C@H](C)[C@@H](O[C@@H]2O[C@H](C)C[C@H](N(C)C)[C@H]2O)[C@](C)(OC)C[C@@H](C)C(=O)[C@H](C)[C@@H]2[C@@H]1OC(=O)N2CCCCn1cnc(-c2ccccc2)c1	0.2 (≈ 0.251 µM)		3.13 (≈ 3.93 µM)		0.1 (≈ 0.125 µM)	> 50	≤ 0.05	≤ 0.05	0.2 (≈ 0.251 µM)	> 50	0.1 (≈ 0.125 µM)	0.2 (≈ 0.251 µM)	≤ 0.05	≤ 0.05	0.78 (≈ 0.979 µM)
CC[C@H]1OC(=O)[C@H](C)C(=O)[C@H](C)[C@@H](O[C@@H]2O[C@H](C)C[C@H](N(C)C)[C@H]2O)[C@](C)(OC)C[C@@H](C)C(=O)[C@H](C)[C@@H]2[C@@H]1OC(=O)N2CCCCn1ccc2ncccc21	0.2 (≈ 0.259 µM)		1.56 (≈ 2.02 µM)	0.78 (≈ 1.01 µM)	0.1 (≈ 0.13 µM)	6.25 (≈ 8.11 µM)	≤ 0.05	≤ 0.05	0.2 (≈ 0.259 µM)	> 50	0.4 (≈ 0.519 µM)	0.4 (≈ 0.519 µM)	≤ 0.05	≤ 0.05	0.2 (≈ 0.259 µM)
